Active and inactive are the calls of the source.

Data set [1] concerns Mus musculus. In words: Antioxidant activity against PTZ-induced decrease in superoxide dismutase activity in Swiss albino mouse brain assessed as enzyme units per mg of protein causing 50% inhibition in NBT reduction rate at 100 mg/kg, ip administered 30 mins before PTZ challenge measured after 4 hrs. Particulars: route intraperitoneal. The data set is classed as functional. The procedure, abridged: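 Same mouse dosing: 100 mg/kg i.p. 30 min before PTZ 85 mg/kg, brains taken at 4 h. Total SOD was measured in the ethanol phase of an ethanol/chloroform (5:3) extract, as inhibition of NBT reduction by xanthine–xanthine oxidase. One unit gives 50% inhibition; activity is expressed per mg protein (Lowry). n=6, mean ± SEM.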

In data set [2] the test system is Mus musculus. In words: Neurotoxicity in Swiss albino mouse at 300 mg/kg, ip after 4 hrs by rotarod test. The data set is classed as toxicity, organism-based. More on the design: dose 300 mg/kg, route intraperitoneal. Particulars: in vivo. The procedure, abridged:
(§1)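 Rotarod test in male Swiss albino mice (18–25 g) after i.p. dosing at 30, 100 and 300 mg/kg, read at 0.5 and 4 h. Mice falling within 30 s in a pre-check were excluded. Neurotoxicity was scored as the minimum dose at which half or more of the mice fell off the rod.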
(The rotarod test checks motor coordination on a turning rod.)

Data set [3] relates to Mus musculus. In words: Anticonvulsant activity against maximal electroshock-induced seizures in Swiss albino mouse at 300 mg/kg, ip after 0.5 hrs by MES test. It counts as functional, organism-based. More on the design: dose 300 mg/kg. In short, it runs like this: (§2)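 Male Swiss albino mice (18–25 g) received compound i.p. at 30, 100 and 300 mg/kg. MES seizures were induced after 0.5 and 4 h, with a drop of 0.9% saline placed in the eye before the electrodes went on. Protection meant abolition of the hind-limb tonic extensor component. The tabulated value is the minimum dose protecting half or more of the mice.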
(Protection in the maximal electroshock model is a classic sign of anticonvulsant action.)

Data set [4] has as its system Mus musculus. In words: Anticonvulsant activity against maximal electroshock-induced seizures in Swiss albino mouse at 300 mg/kg, ip after 4 hrs by MES test. It counts as functional, organism-based. More on the design: dose 300 mg/kg. In short, it runs like this:
as §2

Data set [5] deals with Mus musculus. In words: Anticonvulsant activity in ip dosed Swiss albino mouse assessed as minimum drug concentration required for inhibition of pentylenetetrazole-induced seizures in half or more of mouse after 0.5 hrs by scPTZ test. The data set is classed as functional. The procedure, abridged: (§3)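 Male Swiss albino mice (18–25 g) were dosed i.p. at 30, 100 and 300 mg/kg, examined at 0.5 and 4 h. PTZ 85 mg/kg (CD97) was given and the animals were […]. Protection meant absence of any threshold convulsion, i.e. clonic spasm lasting at least 5 s. The value is the minimum dose active in half or more of the mice.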

The test system of data set [6] is Mus musculus. In words: Anticonvulsant activity against pentylenetetrazole-induced seizures in Swiss albino mouse at 300 mg/kg, ip after 4 hrs by scPTZ test. The data set is classed as functional, organism-based. More on the design: dose 300 mg/kg. The procedure, abridged:
as §3

The subject of data set [7] is Mus musculus. In words: Neurotoxicity in Swiss albino mouse at 300 mg/kg, ip after 0.5 hrs by rotarod test. The data set is classed as toxicity, organism-based. More on the design: dose 300 mg/kg, route intraperitoneal. Particulars: in vivo. In short, it runs like this: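 Male Swiss albino mice (18-25 g) received the compound i.p. at 30, 100 or 300 mg/kg and were tested on the rotarod 0.5 and 4 h later. Mice were pre-checked, and any that fell off within 30 s were excluded. Neurotoxicity was scored as falling off the rod. The value is the minimum dose affecting half or more of the mice.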

For data set [8], the system named is Mus musculus. In words: Antioxidant activity against PTZ-induced lipid peroxidation in Swiss albino mouse brain assessed as malondialdehyde content per mg of protein at 100 mg/kg, ip preincubated for 30 mins before PTZ challenge measured after 4 hrs by TBARS assay. The settings on record: route intraperitoneal. It counts as functional. In short, it runs like this: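 Mice were dosed 100 mg/kg i.p. 30 min before PTZ 85 mg/kg, and brains were homogenized after 4 h. For TBARS, homogenate supernatant was heated with SDS, acetic acid and 0.8% thiobarbituric acid at 95 °C for 1 h. The product was extracted into n-butanol/pyridine and read at 532 nm. Results are pmol MDA/mg protein, n=6, mean ± SEM.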

Data set [9] relates to Mus musculus. In words: Anticonvulsant activity in ip dosed Swiss albino mouse assessed as minimum drug concentration required for inhibition of maximal electroshock-induced seizure in half or more of mouse after 0.5 hrs by MES test. It counts as functional. The procedure, abridged:
as §2

Data set [10] relates to Mus musculus. In words: Anticonvulsant activity in ip dosed Swiss albino mouse assessed as minimum drug concentration required for inhibition of maximal electroshock-induced seizure in half or more of mouse after 4 hrs by MES test. It counts as functional. The procedure, abridged:
as §2

In data set [11] the test system is Mus musculus. In words: Anticonvulsant activity in ip dosed Swiss albino mouse assessed as minimum drug concentration required for inhibition of pentylenetetrazole-induced seizures in half or more of mouse after 4 hrs by scPTZ test. The data set is classed as functional. The procedure, abridged: as §3
Data set [12] relates to Mus musculus. In words: Neurotoxicity in ip dosed Swiss albino mouse assessed as minimum drug concentration required for falling off the rotarod by half or more of mouse after 0.5 hrs by rotarod test. Particulars: in vivo. It counts as toxicity, organism-based. The procedure, abridged: as §1
Data set [13] relates to Mus musculus. In words: Neurotoxicity in ip dosed Swiss albino mouse assessed as minimum drug concentration required for falling off the rotarod by half or more of mouse after 4 hrs by rotarod test. The data set is classed as toxicity, organism-based. The settings on record: in vivo. In short, it runs like this:
as §1

Data set [14] has as its system Mus musculus. In words: Toxicity to Swiss albino mouse assessed as mortality following tonic extension at 300 mg/kg, ip after 0.5 hrs. It counts as organism-based. More on the design: dose 300 mg/kg, route intraperitoneal. The settings on record: in vivo.
In data set [15] the test system is Rattus norvegicus. In words: Anticonvulsant activity against pentylenetetrazole-induced seizures in Wistar albino rat at 50 mg/kg, po up to 2 hrs by scPTZ test. The data set is classed as functional, organism-based. More on the design: dose 50 mg/kg. The procedure, abridged: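 Male Wistar rats (100–125 g) were given compound orally at 50 mg/kg. They were challenged with scPTZ at 70 mg/kg at 0.25, 0.5, 1.0 and 2.0 h, and seizures were watched for. Protection meant absence of clonic spasm lasting at least 5 s. The score is the number of rats protected out of four.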

Data set [16] relates to Rattus norvegicus. In words: Neurotoxicity in Wistar albino rat at 50 mg/kg, po by rotarod test. The data set is classed as toxicity, organism-based. More on the design: dose 50 mg/kg, route oral. Particulars: in vivo.
Data set [17] relates to Mus musculus. In words: Anticonvulsant activity against pentylenetetrazole-induced seizures in Swiss albino mouse at 300 mg/kg, ip after 0.5 hrs by scPTZ test. More on the design: dose 300 mg/kg. The data set is classed as functional, organism-based. In short, it runs like this: as §3

Regarding `CCCC(CCC)C(=O)O` [VALPROIC ACID], the Activity in [1] is 65; in data set [2], “Non-toxic”; in data set [5], 300 mg/kg; in data set [7], “Non-toxic”; in data set [8], 216 pmol. For the same compound, the outcome in [3], in data set [4] and in [6] was inactive.

For `COc1cc(/C=N/NC(=O)Nc2nc3c(ccc4ccccc43)s2)ccc1O`, the Activity in data set [9] turned out to be 300 mg/kg; in [10] it was 300 mg/kg; in data set [5], 300 mg/kg; in data set [11], 300 mg/kg; in data set [12] it was 300 mg/kg; in data set [13], 100 mg/kg.

As for `COc1cc(/C=N/NC(=O)Nc2nc3c(ccc4ccccc43)s2)cc(OC)c1`, the Activity result in data set [2] is reported as “Non-toxic”; in data set [14] it was “Toxic”; in data set [7] it was “Non-toxic”. Besides, the result in [3], in data set [4] and in data set [6] was inactive.

For `NC(=O)N1c2ccccc2C=Cc2ccccc21` [CARBAMAZEPINE], the Activity came out at 30 mg/kg in [9]; 100 mg/kg in data set [10]; 100 mg/kg in data set [5]; 300 mg/kg in data set [11]; 100 mg/kg in [12]; 300 mg/kg in [13].

For the compound `O=C(N/N=C/c1ccccc1[N+](=O)[O-])Nc1nc2c(ccc3ccccc32)s1`, the outcome in data set [3] and in data set [4] was inactive. In addition, the Activity is 300 mg/kg in [5], 300 mg/kg in data set [11], 100 mg/kg in data set [13] and “Non-toxic” in data set [7].

Turning to `O=C(N/N=C/c1ccccc1O)Nc1nc2c(ccc3ccccc32)s1`, the Activity turned out to be 100 mg/kg in data set [9]; 300 mg/kg in data set [5]; 300 mg/kg in data set [11]; 100 mg/kg in data set [12]; 100 mg/kg in data set [13]. For the same compound, in data set [4], the outcome was inactive.

Turning to `O=C(N/N=C/c1ccc(Br)cc1)Nc1nc2c(ccc3ccccc32)s1`, the Activity amounted to 60 in data set [1]; 100 mg/kg in data set [9]; 100 mg/kg in data set [10]; 100 mg/kg in data set [5]; 100 mg/kg in data set [11]; 100 mg/kg in [12]. Besides, the Activity in data set [13] was 300 mg/kg; in [16], “Non-toxic”; in [8], 292 pmol. Moreover, in data set [15], the result was Active.

As for `O=C(N/N=C/c1ccccc1)Nc1nc2c(ccc3ccccc32)s1`, the Activity in data set [9] was 300 mg/kg; in [5], 300 mg/kg; in [11], 300 mg/kg; in data set [12] it was 100 mg/kg; in data set [13] it was 300 mg/kg. In addition, the result in [4] was inactive.

`CN(C)c1ccc(/C=N/NC(=O)Nc2nc3c(ccc4ccccc43)s2)cc1`: the outcome in [3] and in data set [4] was inactive. Further, the Activity in [5], in data set [11], in data set [12] and in data set [13] was 300 mg/kg in each case.

Regarding `COc1cc(/C=N/NC(=O)Nc2nc3c(ccc4ccccc43)s2)cc(OC)c1OC`, the Activity in data set [9] amounted to 300 mg/kg; in [10], 300 mg/kg; in data set [11], 300 mg/kg; in data set [12] it was 100 mg/kg; in data set [13], 100 mg/kg. Moreover, the outcome in data set [17] was inactive.

As for `C1CCc2nnnn2CC1` [PENTYLENETETRAZOL], the figures for the Activity in [1] and in [8] were 42 and 418 pmol, respectively.

`O=C(N/N=C1\C(=O)Nc2ccccc21)Nc1nc2c(ccc3ccccc32)s1`: the Activity is 300 mg/kg in data set [10], 300 mg/kg in data set [5], 100 mg/kg in data set [12] and 300 mg/kg in [13]. For the same compound, the result in data set [3] and in data set [6] was inactive.

For `O=C(N/N=C/c1ccc(F)cc1)Nc1nc2c(ccc3ccccc32)s1`, the Activity in data set [1] is 57; in data set [9], 300 mg/kg; in data set [10] it was 300 mg/kg; in [5], 100 mg/kg; in data set [11] it was 100 mg/kg; in data set [12], 300 mg/kg. Moreover, the Activity in [13] was 300 mg/kg; in data set [16] it was “Non-toxic”; in data set [8], 278 pmol. Also, the result in [15] was Active.

For `O=C1NC(=O)C(c2ccccc2)(c2ccccc2)N1` [PHENYTOIN], the Activity in data set [9] came to 30 mg/kg; in data set [10], 30 mg/kg; in data set [12] it was 100 mg/kg; in [13] it was 100 mg/kg. Further, the outcome in data set [17] and in [6] was inactive.

`O=C(N/N=C/c1ccccc1Cl)Nc1nc2c(ccc3ccccc32)s1`: the Activity result in data set [2] is “Non-toxic”; in [10], 300 mg/kg; in data set [11], 300 mg/kg; in data set [12], 300 mg/kg. Moreover, the result in data set [3] and in data set [17] was inactive.

For `COc1ccc(/C=N/NC(=O)Nc2nc3c(ccc4ccccc43)s2)cc1`, the Activity entry in data set [2] was “Non-toxic”; in data set [14], “Toxic”; in data set [7], “Non-toxic”. The outcome in data set [3], in [4] and in data set [6] was inactive.

Consider `O=C(N/N=C/c1ccc(O)cc1)Nc1nc2c(ccc3ccccc32)s1`, for which the values for the Activity result in data set [2], in data set [14] and in [7] were “Non-toxic”, “Toxic” and “Non-toxic”, respectively. Besides, the outcome in data set [3], in data set [4] and in data set [6] was inactive.

For the compound `CCC1(c2ccccc2)C(=O)NC(=O)NC1=O` [PHENOBARBITAL], the Activity in data set [9] is 100 mg/kg; in [10] it was 30 mg/kg; in data set [5], 30 mg/kg; in data set [11], 30 mg/kg; in [12], 100 mg/kg; in data set [13] it was 300 mg/kg.

Consider `C/C(=N\NC(=O)Nc1nc2c(ccc3ccccc32)s1)c1ccccc1`, for which the Activity entry in [2] is “Non-toxic”; in data set [5], 300 mg/kg; in [11], 300 mg/kg; in data set [12] it was 100 mg/kg. Besides, the outcome in data set [3] and in [4] was inactive.

The values above are taken from ChEMBL document CHEMBL1152833, “Synthesis of some novel N4-(naphtha[1,2-d]thiazol-2-yl)semicarbazides as potential anticonvulsants” (Eur J Med Chem, 2009).
